Laboratory results: paper PMC3606642 (Journal of natural products, 2012)
Entries after “also recorded” stand apart in the source; their conditions may differ.

Tested on: heat shock protein 70 (HSP70)
Test: Western blot analysis of HSP70 expression in U251 cells
Assay type: cell-based, human
Details: for HSP70 total cell expression (western blot): 5 μM, 24 h post-treatment; for Stress response (heat shock effect and oxidative stress effect) following treatment: effect abrogated by N-acetyl-cysteine
How it was run: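 U251 glioblastoma cells were grown in DMEM with 10% FBS and 1% penicillin/streptomycin at 37 °C and 5% CO2, plated sub-confluent and grown overnight. They were treated with test compound at 0, 0.1, 0.5, 1 and 5 μM for 24 h. Lysate proteins were quantified, run on SDS–PAGE, transferred to nitrocellulose and probed with anti-HSP70 (1:1000), with actin (1:50,000) as loading control and HRP secondaries (1:5000).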

| Structure (SMILES) | HSP70 total cell expression (western blot) | Stress response (heat shock effect and oxidative stress effect) following treatment |
| --- | --- | --- |
| C=C1C(=O)O[C@@H]2C[C@]1(C)OC[C@H]2[C@H]1CC[C@H]2[C@@H]3CC=C4CC=CC(=O)[C@]4(C)[C@H]3CC[C@]12C [Compound 3, withametelin] | upregulation was observed; also recorded: markedly upregulated | observed |
| C=C1C(=O)O[C@@H]2C[C@@]1(C)OC[C@H]2[C@H]1CC[C@H]2[C@@H]3C[C@@H](O)[C@@]45C[C@H]4CC(=O)[C@]5(C)[C@H]3CC[C@]12C [Compound 1, (20R,22R,24R)-21,24-epoxy-3α,5α-cyclo-1-oxowitha-25(27)-enolide] | – | do not exhibit this stress response |
| C=C1C(=O)O[C@@H]2C[C@]1(C)OC[C@H]2[C@H]1CC[C@H]2[C@@H]3C[C@@H](O)[C@@]4(O)CC=CC(=O)[C@]4(C)[C@H]3CC[C@]12C [Compound 4, withametelin O] | – | do not exhibit this stress response |
| C=C1C(=O)O[C@@H]2C[C@]1(C)OC[C@H]2[C@H]1CC[C@H]2[C@@H]3C[C@H]4O[C@]45CC=CC(=O)[C@]5(C)[C@H]3CC[C@]12C [Compound 5, withametelin F] | upregulation was observed; also recorded: markedly upregulated | observed |
| C=C1C(=O)O[C@@H]2C[C@]1(C)OC[C@H]2[C@H]1CC[C@H]2[C@@H]3CC=C4CC=CC(=O)[C@]4(C)[C@H]3C[C@@H](O)[C@]12C [Compound 2, (20R,22R,24R)-21,24-epoxy-12β-hydroxy-1-oxowitha-2,25,25(27)-trienolide] | upregulation was observed; also recorded: markedly upregulated | observed |
